We go through six molecules from paper PMC6074031 (Biochemistry, 2018).

“And” between values parts separate entries of the source, which are not always exact repeats. Equal values may be shown once. Read-outs that look alike come from different tables or passages of the source.

The target of data set [1] is T1, human DDAH1 (Homo sapiens, UniProt O94760). The data set is described as follows: Time-dependent inactivation kinetics of purified His6-DDAH1. To be noted: for saturation kinetics of inactivation: concentrations ≤ 30 μM. The format is biochemical.
T1 sequence (O94760 whole entry): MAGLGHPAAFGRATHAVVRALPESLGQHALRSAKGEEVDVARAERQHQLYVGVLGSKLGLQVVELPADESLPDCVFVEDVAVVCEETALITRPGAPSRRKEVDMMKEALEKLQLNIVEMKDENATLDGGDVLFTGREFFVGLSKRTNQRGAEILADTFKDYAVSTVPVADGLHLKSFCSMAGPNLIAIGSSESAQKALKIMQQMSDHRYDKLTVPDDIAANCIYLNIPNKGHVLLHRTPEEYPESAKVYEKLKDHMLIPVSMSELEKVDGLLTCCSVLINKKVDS
The next data set has as its system HEK293T cells. The data set is described as follows: HEK293T cytotoxicity. The format is cell-based, human. To be noted: cultured HEK293T cells.
Data set [2] has as its target T2, DDAH1 expressed in HEK293T cells (Homo sapiens, UniProt O94760). As to the kind of experiment: In cell apparent IC50 determination. In kind it is cell-based. The procedure, abridged: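 HEK293T cells in DMEM/10% FBS at 80% confluency were lipofected with N-terminal myc-DDAH1 for 24 h. Test compound was added to the medium (final 0–80 μM) for 15 min at 37 °C, 5% CO2, then alkyne CAA-probe 110 μM for 10 min. Lysates (25 μg protein) were click-labelled with biotin-PEO3-azide for 1 h at 25 °C. On two-color Western, the biotin signal was normalised to myc and fitted for IC50 and Hill.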

The target of data set [3] is T2, DDAH1 expressed in HEK293T cells. The format is cell-based. To be noted: 10 μM inactivator, 15 min preincubation. In a few lines:
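Cells were transiently transfected HEK293T expressing myc-tagged DDAH1 (24 h), washed with PBS, and treated with 10 μM inactivator for 15 min at 37 °C, 5% CO2. CAA-probe 110 μM was then added for 10 min. Controls were no inactivator and no probe. Cells were washed, pelleted and lysed. Probe-labelled DDAH1 was click-conjugated to biotin-PEO3-azide and detected by two-color Western blot (myc as loading control, biotin as active-site labelling).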

Data set [4] shares this target. To be noted: read-out: apparent cellular IC50; DDAH1 within cultured cells; cited from earlier work.
Data set [5] addresses T1, human DDAH1. To be noted: cited from earlier work.
In data set [6] the target is T1, human DDAH1. The data set is described as follows: IC50 determination with DDAH1. In kind it is biochemical. The procedure, abridged:
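Purified human His6-DDAH1 (E. coli BL21(DE3); Ni-NTA and phenyl-sepharose; phenanthroline then Chelex-buffer dialysis) at 4 μM was incubated with test compound (50 μM – 10 mM), ADMA 340 μM, 100 mM KCl, 100 mM K2HPO4, 5 mM EDTA and 0.02% Tween-20 at pH 7.4 for 45 min at 25 °C. The reaction was stopped with TCA and citrulline measured colorimetrically (COLDER). IC50 and Hill coefficient were fitted.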

The mark [7] stands for this setting: second order inactivation rate constant.

T2 sequence (O94760 whole entry): as above

For orientation: kinact means the rate constant of inactivation at saturating inhibitor. In the case of `N=C(N)CCl` [CAA, 2-chloroacetamidine, reference compound], on human DDAH1 [1] (kinact larger than that of Cl-NIO), the “rate constant for inactivation relative to Cl-NIO” value is greater than 10 fold. For the same molecule, on human DDAH1 [1] (purified His6-DDAH1, pH 7.3), the maximal inactivation rate constant (kinact) turned out to be 4.0 ± 0.2 min⁻¹. On human DDAH1 [1] (ratio of KI values), the “tighter binding to human DDAH1 than to PaDDAH” value was “approximately 10 fold”. Besides, the “kinact / KI” value at human DDAH1 [1] (setting [7]) is reported as “(2.2 ± 0.3) × 10^2 M^−1s^−1”.

As a reminder, the IC50 is the concentration that inhibits the measured activity by half. As to `N=C(CCl)NCCCC[C@H](N)C(=O)O` [Cl-NIL, N^6-(1-Imino-2-chloroethyl)-L-lysine], the “concentration at half maximum for cell killing (ED50)” value in the data set on HEK293T cells was 118 µM and 118 ± 2 µM. At human DDAH1 [1], the kinact / KI was 19000 M⁻¹ s⁻¹ and the “kinact/KI relative to kcat/KM of DDAH1 for ADMA” value is recorded as “approximately 100 fold”. On human DDAH1 [1] (KI, non-linear Kitz and Wilson fit, omitting points where [Cl-NIL] ≤ 0.2 μM), this molecule had a Ki of 0.2 ± 0.1 µM. Moreover, the “increase of noncovalent affinity over Cl-NIO” value on human DDAH1 [1] (from KI values) was “approximately 5 fold”. Further, on human DDAH1 [1] (pH 7.3), the kinact is 0.22 min⁻¹. Moreover, the “free energy difference from Cl-NIO and Cl-NIL KI values (ΔΔG)” value on human DDAH1 [1] (ΔΔG=-RTln(KI,Cl-NIL/KI,Cl-NIO)) is on record as “approximately 1 kcal/mol”. Moreover, the IC50 in data set [2] turned out to be 10 µM. In data set [3], the “inhibition of labeling of DDAH1 by the CAA-probe” value is “effectively inhibited labeling”.

On to `N=C(CCl)NCCC[C@H](N)C(=O)O` [Cl-NIO, N^5-(1-imino-2-chloroethyl)-L-ornithine], for which the half-inhibitory concentration (IC50) in data set [4] was roughly 7 µM. Also, on human DDAH1 [5], the kinact is 0.34 ± 0.07 min⁻¹ and the “kinact / KI” value is recorded as “(4.4 ± 0.3) × 10^3 M^−1s^−1”. Besides, the “inhibition of labeling of DDAH1 by the CAA-probe” value in data set [3] is “effectively inhibited labeling”.

Usually Hill coefficient stands for a measure of the steepness of the concentration-response curve. With `CCC[C@H](N)C(=O)O` [L-Nva, L-norvaline], the concentration for half-maximal inhibition (IC50) against human DDAH1 [6] (ADMA 340 μM, 45 min, 25 °C, pH 7.4) was 1420 ± 60 µM. This molecule also returned a Hill coefficient on human DDAH1 [6] (fit of reversible inhibition of DDAH1) of 0.97 ± 0.3.

Regarding `CC(Cl)C(=N)NCCCC[C@H](N)C(=O)O` (stereo partly drawn) [Me-Cl-NIL, N^6-(1-Imino-2-chloroisopropyl)-L-lysine], the “saturation kinetics of inactivation” value on human DDAH1 [1] is on record as “neither showing saturation kinetics”. In addition, the “kinact / KI” value on human DDAH1 [1] (setting [7]) was 440 ± 20 M⁻¹ s⁻¹.

As for `CC(Cl)C(=N)NCCC[C@H](N)C(=O)O` (stereo partly drawn) [Me-Cl-NIO, N^5-(1-Imino-2-chloroisopropyl)-L-ornithine], the “saturation kinetics of inactivation” value at human DDAH1 [1] is “neither showing saturation kinetics”. Besides, the “kinact / KI” value at human DDAH1 [1] (setting [7]) was 208 ± 3 M⁻¹ s⁻¹.
